The source made the active and inactive calls. The rule behind the calls is not given here.
Assays:
SK-MEL-28 [1] = experiment: Effect on oxygen consumption in human SK-MEL-28 cells at 10 uM after 72 hrs by oxygraphic analysis; assay type: functional, cell-based
In short: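 SKMEL-28 cells pre-incubated 72 h with 10^-5 M compound or untreated; five million cells per chamber in phenol red-free DMEM (glucose 1 g/L, pyruvate 110 mg/L). ROUTINE respiration recorded by high-resolution respirometry (Clark electrode), 37 °C, continuous stirring from chamber closure; O2 consumption slopes taken as routine respiration.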

Melanoma cell = experiment: Cytotoxicity against human Melanoma cells assessed as growth inhibition after 72 hrs by MTT-based colorimetric assay; assay type: functional
In short: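 Eleven human primary melanoma cultures treated for 72 h with the fumarate salt. Growth inhibition read by colorimetric MTT assay, with IC50 taken as 50% reduction of the cell population. Maximal concentration tested was 100 µM. Run once in sextuplicate.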

BT-549 = experiment: Cytotoxicity against human BT549 cells assessed as residual growth at 10 uM; assay type: functional
MCF7 [2] = experiment: Cytotoxicity against human MCF7 cells assessed as residual growth at 10 uM; assay type: functional
DU-145 = experiment: Cytotoxicity against human DU145 cells assessed as residual growth at 10 uM; assay type: functional
PC-3 = experiment: Cytotoxicity against human PC3 cells assessed as residual growth at 10 uM; assay type: functional
[3] = Cytotoxicity against human UO31 cells assessed as residual growth at 10 uM; assay type: functional, UO-31
TK-10 = experiment: Cytotoxicity against human TK10 cells assessed as residual growth at 10 uM; assay type: functional
SN12C = experiment: Cytotoxicity against human SN12C cells assessed as residual growth at 10 uM; assay type: functional
ACHN = experiment: Cytotoxicity against human ACHN cells assessed as residual growth at 10 uM; assay type: functional
OVCAR-8 = experiment: Cytotoxicity against human OVCAR8 cells assessed as residual growth at 10 uM; assay type: functional
IGROV-1 = experiment: Cytotoxicity against human IGROV1 cells assessed as residual growth at 10 uM; assay type: functional
SK-MEL-5 = experiment: Cytotoxicity against human SK-MEL-5 cells assessed as residual growth at 10 uM; assay type: functional
M14 = experiment: Cytotoxicity against human M14 cells assessed as residual growth at 10 uM; assay type: functional
LOX IMVI = experiment: Cytotoxicity against human LOXIMVI cells assessed as residual growth at 10 uM; assay type: functional
SF-295 = experiment: Cytotoxicity against human SF295 cells assessed as residual growth at 10 uM; assay type: functional
SF-268 = experiment: Cytotoxicity against human SF268 cells assessed as residual growth at 10 uM; assay type: functional
SW-620 = experiment: Cytotoxicity against human SW620 cells assessed as residual growth at 10 uM; assay type: functional
KM12 = experiment: Cytotoxicity against human KM12 cells assessed as residual growth at 10 uM; assay type: functional
HCT-15 = experiment: Cytotoxicity against human HCT15 cells assessed as residual growth at 10 uM; assay type: functional
HCT-116 = experiment: Cytotoxicity against human HCT116 cells assessed as residual growth at 10 uM; assay type: functional
HCC 2998 = experiment: Cytotoxicity against human HCC2998 cells assessed as residual growth at 10 uM; assay type: functional
NCI-H23 = experiment: Cytotoxicity against human NCI-H23 cells assessed as residual growth at 10 uM; assay type: functional
HOP-62 = experiment: Cytotoxicity against human HOP62 cells assessed as residual growth at 10 uM; assay type: functional
RPMI-8226 = experiment: Cytotoxicity against human RPMI8226 cells assessed as residual growth at 10 uM; assay type: functional
K562 = experiment: Cytotoxicity against human K562 cells assessed as residual growth at 10 uM; assay type: functional
HL-60(TB) = experiment: Cytotoxicity against human HL-60(TB) cells assessed as residual growth at 10 uM; assay type: functional
CCRF-CEM = experiment: Cytotoxicity against human CCRF-CEM cells assessed as residual growth at 10 uM; assay type: functional
SK-MEL-28 [4] = experiment: Induction of apoptosis in apoptotic-resistant human SK-MEL-28 cells at 5 uM after 24 to 72 hrs by TUNEL staining-based flow cytometry; assay type: functional, cell-based
In short: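 SKMEL-28 cells treated with 5 µM for 24, 48 and 72 h; apoptosis by TUNEL plus propidium iodide staining (APO-Direct kit) read by flow cytometry. Kit negative/positive controls, plus PC-3 cells untreated or given 1 µM narciclasine 72 h as internal controls. Quadruplicate (kit controls singlet); mean ± SEM.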

SK-MEL-28 [5] = experiment: Cell cycle arrest in apoptotic-resistant human SK-MEL-28 cells at 5 uM after 24 to 72 hrs by double propidium iodide staining-based flow cytometry; assay type: functional
In short: (§1)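 SK-MEL-28 cells exposed to 5 µM for 24, 48 and 72 h. Cell cycle was read by flow cytometry with propidium iodide plus TUNEL double staining (APO-Direct kit), in quadruplicate. Videomicroscopy photographed each field every 4 min over 72 h. Global growth is cells at a time point divided by cells at time 0; the treated/control ratio gives GGR. Cell death was judged from morphology. Run twice, in triplicate and in quadruplicate.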

SK-MEL-28 [6] = experiment: Cytostatic activity against apoptotic-resistant human SK-MEL-28 cells assessed as increase in cell size at 5 uM after 72 hrs by quantitative videomicroscopy; assay type: functional, cell-based; in short: as §1
SK-MEL-28 [7] = experiment: Cytostatic activity against apoptotic-resistant human SK-MEL-28 cells assessed as growth inhibition at 5 uM after 48 to 72 hrs by quantitative videomicroscopy; assay type: functional; settings: read-out: GI; in short: as §1
[8] = Cytotoxicity against HLF cells assessed as growth inhibition after 72 hrs by MTT-based colorimetric assay; assay type: cell-based; settings: Homo sapiens
In short: (§2)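 MTT colorimetric assay, 72 h exposure to the fumarate salt. Read-out is reduction of MTT to formazan by living cells. IC50 is the concentration that reduces the whole cell population by 50%. Six replicates per condition. Where compounds were not tested on every line, apoptosis-sensitive lines were PC3, MCF-7, LoVo and B16F10, and apoptosis-resistant lines were U373, T98G, A549 and SK-MEL-28.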

B16-F10 = experiment: Cytotoxicity against apoptotic-sensitive mouse B16F10 cells assessed as growth inhibition after 72 hrs by MTT-based colorimetric assay; assay type: functional, cell-based; settings: B16-F10, 72 h; in short: as §2
MCF7 [9] = experiment: Cytotoxicity against apoptotic-sensitive human MCF7 cells assessed as growth inhibition after 72 hrs by MTT-based colorimetric assay; assay type: functional, cell-based; settings: Homo sapiens, MCF7, 72 h; in short: as §2
SK-MEL-28 [10] = experiment: Cytotoxicity against apoptotic-resistant human SK-MEL-28 cells assessed as growth inhibition after 72 hrs by MTT-based colorimetric assay; assay type: functional, cell-based; settings: Homo sapiens, SK-MEL-28, 72 h; in short: as §2
[11] = Cytotoxicity against apoptotic-resistant human U373 cells assessed as growth inhibition after 72 hrs by MTT-based colorimetric assay; assay type: functional, cell-based, U-373MG ATCC; settings: Homo sapiens, U373 MG, 72 h; in short: as §2

In the case of `C=CCCCCOc1ccccc1-c1cnc(OCCCCC=C)n1C`, the Activity (SK-MEL-28 [1]) is reported as “Active”, the Activity (Melanoma cell) is reported as “Active” and the Activity (BT-549) is reported as 96.77%. For the same compound, the Activity (MCF7 [2]) was 42.18%, the Activity (DU-145) was 92.64% and the Activity (PC-3) was 73.54%. For the same compound, the Activity [3] was 69.27%, the Activity (TK-10) was 74.98% and the Activity (SN12C) was 91.09%. The Activity (ACHN) was 84.54%, the Activity (OVCAR-8) was 83.91% and the Activity (IGROV-1) was 62.95%. It also gave an Activity (SK-MEL-5) of 83.67%, an Activity (M14) of 72.63% and an Activity (LOX IMVI) of 69.06%. The Activity (SF-295) was 70.07%, the Activity (SF-268) was 79.65% and the Activity (SW-620) was 30.82%. The Activity (KM12) was 38.37%, the Activity (HCT-15) was 52.21% and the Activity (HCT-116) was 61.02%. For the same compound, the Activity (HCC 2998) was 61.08%, the Activity (NCI-H23) was 76.02% and the Activity (HOP-62) was 77.15%. The Activity (RPMI-8226) was 80.75%, the Activity (K562) was 30.53% and the Activity (HL-60(TB)) was 66.52%. The Activity (CCRF-CEM) was 80.85%, the Activity (SK-MEL-28 [4]) was “inactive” and the Activity (SK-MEL-28 [5]) was “inactive”. For the same compound, the Activity (SK-MEL-28 [6]) was “Active”, the inhibition of growth at 5 µM (SK-MEL-28 [7]) was 50% and the IC50 [8] was 22 µM. It also gave an IC50 (B16-F10) of 7 µM, an IC50 (MCF7 [9]) of 5 µM and an IC50 (SK-MEL-28 [10]) of 5 µM. The IC50 [11] was 7 µM.

— ChEMBL document CHEMBL3091366, “New 5-Aryl-1H-imidazoles display in vitro antitumor activity against apoptosis-resistant cancer models, including melanomas, through mitochondrial targeting” (J Med Chem, 2013)
